Key:
[1] = Protein binding in human plasma; type: ADME, cell-free; conditions: read-out: PPB
[2] = biological target: T1, 3',5'-cyclic-AMP phosphodiesterase 4D (Homo sapiens, UniProt Q08499); assay: Inhibition of recombinant human full length N-terminal GST-tagged PDE4D3 expressed in baculovirus infected Sf9 cells using FAM-cAMP as substrate incubated for 60 mins by fluorescence assay; conditions: sf9, 1 h
[3] = biological target: 3',5'-cyclic-AMP phosphodiesterase 4C (Homo sapiens, UniProt Q08493); assay: Inhibition of recombinant human full length N-terminal GST-tagged PDE4C1 expressed in baculovirus infected Sf9 cells using FAM-cAMP as substrate incubated for 60 mins by fluorescence assay; conditions: sf9, 1 h
[4] = Stability in mouse liver microsomes assessed as parent compound remaining at 1 uM measured after 30 mins by LC-MS/MS analysis; type: ADME, Microsome; conditions: read-out: Stability
In short: (§1)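 Liver microsome stability run by a contract lab using standard protocols. Parent compound remaining measured after 30 min incubation.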

[5] = Inhibition of recombinant N-terminal GST-tagged full length human PDE4A1A expressed in baculovirus infected Sf9 cells using FAM-cAMP as substrate incubated for 60 mins by fluorescence assay; conditions: sf9, 1 h
[6] = Inhibition of recombinant human His6-tagged PDE4D3 UCR1 S54D mutant expressed in baculovirus infected Sf9 insect cells using cAMP as substrate preincubated for 5 to 10 mins followed by substrate addition and measured for 10 mins by yeast myokinase/pyruvate kinase/lactate dehydrogenase-coupled fluorescence assay relative to control
[7] = biological target: cAMP and cAMP-inhibited cGMP 3',5'-cyclic phosphodiesterase 10A (Homo sapiens, UniProt Q9Y233); assay: Inhibition of recombinant human full length N-terminal GST-tagged PDE10A2 expressed in baculovirus infected Sf9 cells using FAM-cAMP as substrate incubated for 60 mins by fluorescence assay; conditions: sf9, 1 h
[8] = Toxicity in rat assessed as inappetence at 100 mg/kg, po; type: organism-based; conditions: in vivo
[9] = biological target: Cytochrome P450 2C9 (Homo sapiens, UniProt P11712); assay: Inhibition of CYP2C9 (unknown origin) by fluorescence-based assay; type: ADME
In short: (§2)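 CYP inhibition run with a fluorescent substrate by a contract laboratory under standard protocols; IC50 reported.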

[10] = Vascular toxicity in dog during 90 days study by microscopic analysis; design: species or system Canis lupus familiaris; conditions: in vivo, 2160 h
[11] = Toxicity in dog assessed as tremor at 100 mg/kg, po; type: organism-based, Canis lupus familiaris; conditions: in vivo
[12] = biological target: High affinity cAMP-specific and IBMX-insensitive 3',5'-cyclic phosphodiesterase 8A (Homo sapiens, UniProt O60658); assay: Inhibition of recombinant human full length N-terminal GST-tagged PDE8A1 expressed in baculovirus infected Sf9 cells using FAM-cAMP as substrate incubated for 60 mins by fluorescence assay; conditions: sf9, 1 h
Chain of High affinity cAMP-specific and IBMX-insensitive 3',5'-cyclic phosphodiesterase 8A (O60658 whole entry): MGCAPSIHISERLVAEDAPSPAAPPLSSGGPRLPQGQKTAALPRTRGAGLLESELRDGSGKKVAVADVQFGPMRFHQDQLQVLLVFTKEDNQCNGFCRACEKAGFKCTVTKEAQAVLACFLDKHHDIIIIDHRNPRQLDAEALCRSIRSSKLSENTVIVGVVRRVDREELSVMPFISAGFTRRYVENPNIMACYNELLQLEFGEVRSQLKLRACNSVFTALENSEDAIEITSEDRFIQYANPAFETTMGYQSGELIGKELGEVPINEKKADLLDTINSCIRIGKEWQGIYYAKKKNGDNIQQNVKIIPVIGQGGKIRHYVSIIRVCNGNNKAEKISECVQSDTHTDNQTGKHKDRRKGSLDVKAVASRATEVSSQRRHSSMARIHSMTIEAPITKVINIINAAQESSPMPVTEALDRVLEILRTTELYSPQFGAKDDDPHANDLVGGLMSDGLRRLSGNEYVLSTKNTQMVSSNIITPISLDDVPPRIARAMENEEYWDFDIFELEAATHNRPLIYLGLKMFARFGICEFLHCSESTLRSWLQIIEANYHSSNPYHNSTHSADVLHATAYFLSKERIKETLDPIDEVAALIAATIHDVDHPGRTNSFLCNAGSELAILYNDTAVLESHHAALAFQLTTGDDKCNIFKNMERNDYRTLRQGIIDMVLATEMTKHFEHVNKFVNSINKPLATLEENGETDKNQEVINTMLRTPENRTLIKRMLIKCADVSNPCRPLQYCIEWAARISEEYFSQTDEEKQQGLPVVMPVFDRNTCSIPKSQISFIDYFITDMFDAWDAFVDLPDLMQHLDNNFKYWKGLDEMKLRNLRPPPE

[13] = Toxicity in dog assessed as emesis at 100 mg/kg, po; type: organism-based, Canis lupus familiaris; conditions: in vivo
[14] = Stability in human liver microsomes assessed as parent compound remaining at 1 uM measured after 30 mins by LC-MS/MS analysis; type: ADME, Microsome; conditions: read-out: Stability; in short: as §1
[15] = Vascular toxicity in dog measured for 90 days; design: species or system Canis lupus familiaris; conditions: in vivo, 2160 h
[16] = biological target: High affinity 3',5'-cyclic-AMP phosphodiesterase 7A (Homo sapiens, UniProt Q13946); assay: Inhibition of recombinant human N-terminal GST-tagged PDE7A2 (122 to end residues) expressed in baculovirus infected Sf9 cells using FAM-cAMP as substrate incubated for 60 mins by fluorescence assay; conditions: sf9, 1 h
[17] = biological target: cGMP-inhibited 3',5'-cyclic phosphodiesterase 3B (Homo sapiens, UniProt Q13370); assay: Inhibition of recombinant N-terminal GST-tagged human PDE3B (592-end residues) expressed in baculovirus infected Sf9 cells using FAM-cAMP as substrate incubated for 60 mins by fluorescence assay; conditions: sf9, 1 h
[18] = Ratio of drug level in C57Bl6 mouse brain to plasma; type: ADME
[19] = Cardiovascular toxicity in dog at 100 mg/kg, po; type: organism-based, Canis lupus familiaris; conditions: in vivo
[20] = biological target: cGMP-dependent 3',5'-cyclic phosphodiesterase (Homo sapiens, UniProt O00408); assay: Inhibition of recombinant human full length N-terminal thrombin cleavage site-fused/GST-tagged PDE2A expressed in baculovirus infected Sf9 insect cells using FAM-cAMP as substrate measured after 60 mins by fluorescence assay; conditions: sf9, 1 h
Chain of cGMP-dependent 3',5'-cyclic phosphodiesterase (O00408 whole entry, the tested form may be a part): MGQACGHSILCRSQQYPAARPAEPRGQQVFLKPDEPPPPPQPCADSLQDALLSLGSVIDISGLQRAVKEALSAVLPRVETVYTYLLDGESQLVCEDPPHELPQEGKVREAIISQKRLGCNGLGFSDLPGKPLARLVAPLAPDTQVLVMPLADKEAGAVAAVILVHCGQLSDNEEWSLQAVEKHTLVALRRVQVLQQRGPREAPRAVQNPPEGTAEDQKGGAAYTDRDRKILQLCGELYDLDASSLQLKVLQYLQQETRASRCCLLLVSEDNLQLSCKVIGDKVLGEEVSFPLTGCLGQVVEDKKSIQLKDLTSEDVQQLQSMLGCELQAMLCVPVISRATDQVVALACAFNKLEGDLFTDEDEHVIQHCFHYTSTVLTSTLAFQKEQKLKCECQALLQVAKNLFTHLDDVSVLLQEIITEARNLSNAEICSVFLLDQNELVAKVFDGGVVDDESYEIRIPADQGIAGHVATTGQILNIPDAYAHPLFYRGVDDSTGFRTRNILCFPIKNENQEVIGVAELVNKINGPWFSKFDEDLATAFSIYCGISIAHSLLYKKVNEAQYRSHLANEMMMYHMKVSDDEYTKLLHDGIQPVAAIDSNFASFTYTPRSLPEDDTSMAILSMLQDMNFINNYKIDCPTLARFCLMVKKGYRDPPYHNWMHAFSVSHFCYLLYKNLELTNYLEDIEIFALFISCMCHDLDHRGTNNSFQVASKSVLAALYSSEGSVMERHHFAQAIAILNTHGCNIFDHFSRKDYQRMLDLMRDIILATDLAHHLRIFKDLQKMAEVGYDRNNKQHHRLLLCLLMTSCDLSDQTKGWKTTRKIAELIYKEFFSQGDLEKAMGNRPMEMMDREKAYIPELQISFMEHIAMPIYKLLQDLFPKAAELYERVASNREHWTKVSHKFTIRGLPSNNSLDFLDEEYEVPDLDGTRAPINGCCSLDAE

[21] = Inhibition of recombinant human N-terminal GST-tagged PDE4D7 (2 to 748 residues) expressed in baculovirus infected Sf9 cells using FAM-cAMP as substrate incubated for 60 mins by fluorescence assay; conditions: sf9, 1 h
[22] = test system: Mustela putorius furo; assay: Induction of emesis in ferret up to 30 mg/kg, po; type: organism-based; conditions: in vivo
[23] = biological target: Cone cGMP-specific 3',5'-cyclic phosphodiesterase subunit alpha' (Homo sapiens, UniProt P51160); assay: Inhibition of recombinant human N-terminal GST-tagged PDE6C expressed in baculovirus infected Sf9 cells using FAM-cGMP as substrate incubated for 60 mins by fluorescence assay; conditions: sf9, 1 h
Chain of Cone cGMP-specific 3',5'-cyclic phosphodiesterase subunit alpha' (P51160 whole entry): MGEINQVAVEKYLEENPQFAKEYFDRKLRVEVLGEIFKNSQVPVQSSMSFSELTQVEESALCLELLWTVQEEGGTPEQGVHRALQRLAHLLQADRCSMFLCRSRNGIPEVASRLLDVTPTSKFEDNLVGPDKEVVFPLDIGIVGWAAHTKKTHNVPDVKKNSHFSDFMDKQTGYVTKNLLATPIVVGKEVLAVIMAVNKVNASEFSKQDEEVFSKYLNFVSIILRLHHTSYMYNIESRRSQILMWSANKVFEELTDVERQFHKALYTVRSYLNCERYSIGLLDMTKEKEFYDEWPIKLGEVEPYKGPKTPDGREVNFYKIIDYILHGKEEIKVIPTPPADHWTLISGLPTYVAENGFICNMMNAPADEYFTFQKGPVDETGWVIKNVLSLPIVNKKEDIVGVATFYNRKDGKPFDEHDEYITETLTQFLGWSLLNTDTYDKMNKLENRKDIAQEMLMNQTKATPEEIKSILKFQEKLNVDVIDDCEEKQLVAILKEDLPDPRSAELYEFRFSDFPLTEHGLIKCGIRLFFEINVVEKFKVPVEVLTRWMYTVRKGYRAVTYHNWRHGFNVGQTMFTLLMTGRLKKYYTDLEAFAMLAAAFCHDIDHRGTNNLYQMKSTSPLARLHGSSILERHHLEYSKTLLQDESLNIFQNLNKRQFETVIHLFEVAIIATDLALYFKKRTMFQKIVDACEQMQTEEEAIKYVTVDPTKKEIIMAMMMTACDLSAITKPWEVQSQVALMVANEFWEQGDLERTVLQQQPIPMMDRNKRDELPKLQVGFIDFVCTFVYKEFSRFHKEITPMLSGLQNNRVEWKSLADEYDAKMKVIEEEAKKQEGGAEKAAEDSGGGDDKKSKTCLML

[24] = biological target: Dual specificity calcium/calmodulin-dependent 3',5'-cyclic nucleotide phosphodiesterase 1B (Homo sapiens, UniProt Q01064); assay: Inhibition of recombinant human full length N-terminal GST-tagged PDE1B expressed in baculovirus infected Sf9 insect cells using FAM-cAMP as substrate measured after 1 hr by fluorescence assay; conditions: sf9, 1 h
[25] = biological target: Cytochrome P450 2C19 (Homo sapiens, UniProt P33261); assay: Inhibition of […] (unknown origin) by fluorescence-based assay; type: ADME; in short: as §2
Chain of Cytochrome P450 2C19 (P33261 whole entry, the tested form may be a part): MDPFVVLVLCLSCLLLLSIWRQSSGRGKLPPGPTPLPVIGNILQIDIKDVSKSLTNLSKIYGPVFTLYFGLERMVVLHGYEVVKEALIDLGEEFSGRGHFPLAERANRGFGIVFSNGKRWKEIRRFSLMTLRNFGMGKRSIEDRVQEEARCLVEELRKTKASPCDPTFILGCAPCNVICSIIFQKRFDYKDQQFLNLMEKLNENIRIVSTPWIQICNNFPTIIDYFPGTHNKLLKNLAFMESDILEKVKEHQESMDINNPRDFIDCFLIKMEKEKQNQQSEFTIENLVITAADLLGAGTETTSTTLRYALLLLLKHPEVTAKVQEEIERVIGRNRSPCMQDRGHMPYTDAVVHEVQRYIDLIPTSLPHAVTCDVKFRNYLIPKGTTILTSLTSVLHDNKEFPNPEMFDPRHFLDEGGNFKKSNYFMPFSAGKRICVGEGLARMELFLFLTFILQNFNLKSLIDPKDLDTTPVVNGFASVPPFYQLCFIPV

[26] = biological target: T1, 3',5'-cyclic-AMP phosphodiesterase 4D; assay: Inhibition of recombinant human N-terminal GST-tagged PDE4D2 (2 to 507 residues) expressed in baculovirus infected Sf9 cells using FAM-cAMP as substrate incubated for 60 mins by fluorescence assay; conditions: sf9, 1 h
[27] = Inhibition of recombinant human His6-tagged PDE4D7 UCR1 S129D mutant expressed in baculovirus infected Sf9 insect cells using cAMP as substrate preincubated for 5 to 10 mins followed by substrate addition and measured for 10 mins by yeast myokinase/pyruvate kinase/lactate dehydrogenase-coupled fluorescence assay relative to control
[28] = biological target: Dual specificity calcium/calmodulin-dependent 3',5'-cyclic nucleotide phosphodiesterase 1A (Homo sapiens, UniProt P54750); assay: Inhibition of recombinant human full length N-terminal GST-tagged PDE1A5 expressed in baculovirus infected Sf9 insect cells using FAM-cAMP as substrate measured after 1 hr by fluorescence assay; conditions: sf9, 1 h
[29] = biological target: Dual specificity calcium/calmodulin-dependent 3',5'-cyclic nucleotide phosphodiesterase 1C (Homo sapiens, UniProt Q14123); assay: Inhibition of recombinant human N-terminal GST-tagged PDE1C (2 to 634 residues) expressed in baculovirus infected Sf9 insect cells using FAM-cAMP as substrate measured after 1 hr by fluorescence assay; conditions: sf9, 1 h
Chain of Dual specificity calcium/calmodulin-dependent 3',5'-cyclic nucleotide phosphodiesterase 1C (Q14123 whole entry, the tested form may be a part): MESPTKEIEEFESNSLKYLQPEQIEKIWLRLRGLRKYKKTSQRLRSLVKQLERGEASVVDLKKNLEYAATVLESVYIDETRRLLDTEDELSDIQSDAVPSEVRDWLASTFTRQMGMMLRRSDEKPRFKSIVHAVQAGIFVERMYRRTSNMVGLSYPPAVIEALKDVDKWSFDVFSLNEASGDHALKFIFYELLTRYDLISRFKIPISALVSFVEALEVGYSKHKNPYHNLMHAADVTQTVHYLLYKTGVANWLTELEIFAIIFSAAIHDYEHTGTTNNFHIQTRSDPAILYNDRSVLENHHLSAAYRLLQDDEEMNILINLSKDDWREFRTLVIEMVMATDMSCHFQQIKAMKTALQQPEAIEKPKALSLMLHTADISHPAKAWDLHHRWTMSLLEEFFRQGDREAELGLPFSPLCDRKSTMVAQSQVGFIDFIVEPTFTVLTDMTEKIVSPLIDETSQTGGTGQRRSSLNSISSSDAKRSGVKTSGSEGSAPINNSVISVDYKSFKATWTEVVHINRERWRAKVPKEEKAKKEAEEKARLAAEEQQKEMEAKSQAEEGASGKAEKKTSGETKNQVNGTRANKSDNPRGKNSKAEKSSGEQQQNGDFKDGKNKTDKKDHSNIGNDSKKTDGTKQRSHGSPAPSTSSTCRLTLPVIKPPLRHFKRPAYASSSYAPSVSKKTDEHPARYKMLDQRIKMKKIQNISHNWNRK

[30] = Toxicity in rat assessed as weight loss at 100 mg/kg, po; type: organism-based; conditions: in vivo
[31] = Protein binding in dog plasma; type: ADME, cell-free, Canis lupus familiaris; conditions: read-out: PPB
[32] = Aqueous kinetic solubility of the compound in pH 7.4 PBS buffer at 100 uM measured after 1 hr; type: physicochemical; conditions: pH 7.4, 1 h
[33] = Vascular toxicity in rat measured for 28 days; conditions: in vivo, 672 h
[34] = biological target: Voltage-gated inwardly rectifying potassium channel KCNH2 (Homo sapiens, UniProt Q12809); assay: Inhibition of human ERG
[35] = test system: Cynomolgus monkey; assay: Induction of emesis in cynomolgus monkey up to 50 mg/kg, po; type: organism-based, Macaca fascicularis; conditions: in vivo
[36] = biological target: Cytochrome P450 3A4 (Homo sapiens, UniProt P08684); assay: Inhibition of CYP3A4 (unknown origin) by fluorescence-based assay; type: ADME; in short: as §2

T1 sequence (Q08499 whole entry): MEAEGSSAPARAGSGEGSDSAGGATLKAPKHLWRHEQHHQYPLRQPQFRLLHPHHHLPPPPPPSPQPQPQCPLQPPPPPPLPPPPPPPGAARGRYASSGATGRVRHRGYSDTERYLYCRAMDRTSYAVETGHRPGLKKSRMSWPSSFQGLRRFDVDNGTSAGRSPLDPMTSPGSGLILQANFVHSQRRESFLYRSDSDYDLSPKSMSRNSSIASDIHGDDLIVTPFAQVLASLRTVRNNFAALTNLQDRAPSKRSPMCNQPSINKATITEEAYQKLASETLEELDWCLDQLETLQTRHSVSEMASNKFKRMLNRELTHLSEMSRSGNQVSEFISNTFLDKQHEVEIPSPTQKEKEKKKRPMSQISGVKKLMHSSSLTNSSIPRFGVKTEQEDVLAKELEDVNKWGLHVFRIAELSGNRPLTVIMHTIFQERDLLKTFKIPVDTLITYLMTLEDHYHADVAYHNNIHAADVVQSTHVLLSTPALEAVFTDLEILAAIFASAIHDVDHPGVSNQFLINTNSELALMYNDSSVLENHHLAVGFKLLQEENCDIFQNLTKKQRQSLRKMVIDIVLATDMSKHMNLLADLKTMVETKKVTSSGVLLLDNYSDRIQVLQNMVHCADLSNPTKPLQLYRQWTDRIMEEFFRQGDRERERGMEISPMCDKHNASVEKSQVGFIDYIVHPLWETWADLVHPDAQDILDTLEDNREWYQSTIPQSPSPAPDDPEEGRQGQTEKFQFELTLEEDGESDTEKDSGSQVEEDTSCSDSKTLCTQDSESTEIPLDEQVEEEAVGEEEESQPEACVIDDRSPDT

## O=C(O)Cc1ccc(Cc2cc(-c3cccc(Cl)c3)nc(C(F)(F)F)c2)cc1 [ZATOLMILAST]
[1]
  fraction unbound: 0.002 to 0.005
[2]
  inhibition (INH): Not Active
[3]
  inhibition (INH): Not Active
[4]
  remaining at 0.5 h, 1 µM: 88 to 100%
[5]
  inhibition (INH): Not Active
[6]
  Imax: 89%
[7]
  inhibition (INH): Not Active
[8]
  Activity: Toxic
[9]
  IC50: > 51 µM
[10]
  Activity: Non-Toxic
[11]
  Activity: Toxic
[12]
  inhibition (INH): Not Active
[13]
  Activity: Toxic
[14]
  remaining at 0.5 h, 1 µM: 88 to 100%
[15]
  Activity: Non-Toxic
[16]
  inhibition (INH): Not Active
[17]
  inhibition (INH): Not Active
[18]
  BPR: 0.45
[19]
  Activity: Non-Toxic
[20]
  inhibition (INH): Not Active
[21]
  inhibition (INH): Not Active
[22]
  Activity: Non-Toxic
[23]
  inhibition (INH): Not Active
[24]
  inhibition (INH): Not Active
[25]
  IC50: 43 µM
[26]
  inhibition (INH): Not Active
[27]
  Imax: 90.2%
[28]
  inhibition (INH): Not Active
[29]
  inhibition (INH): Not Active
[30]
  Activity: Toxic
[31]
  fraction unbound: 0.002 to 0.005
[32]
  Kinetic_solubility: 95 µM
[33]
  Activity: Non-Toxic
[34]
  IC50: > 10 µM
[35]
  Activity: Non-Toxic
[36]
  IC50: 15 µM

— ChEMBL document CHEMBL4396869, “Design and Synthesis of Selective Phosphodiesterase 4D (PDE4D) Allosteric Inhibitors for the Treatment of Fragile X Syndrome and Other Brain Disorders” (J Med Chem, 2019)
